Calls of active or inactive are those of the source. The rule behind the calls is not given here.
Legend:
[1] = tested on: Trypanosoma cruzi; assay: Antitrypanosomal activity against Trypanosoma cruzi Arequipa epimastigote forms incubated for 72 hrs by hemocytometry; assay type: functional, organism-based
How it was run: (§1)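 Epimastigotes grown in MTL medium with 10% inactivated FBS at 28 °C. Compounds were dissolved in DMSO (0.01% v/v) and added at 0.1–100 µM for 72 h. Parasites were counted in a Neubauer chamber. IC50 (50% growth inhibition) was derived by linear regression of Kc values. Values are averages of four determinations.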

[2] = tested on: Trypanosoma cruzi; assay: Antitrypanosomal activity against Trypanosoma cruzi Arequipa amastigote forms infected in African green monkey Vero cells incubated for 72 hrs by Giemsa staining based micrscopy; assay type: functional, organism-based
How it was run: (§2)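 Vero cells (RPMI, 10% inactivated FBS, 37 °C, 5% CO2) were seeded at 1×10^4/well on coverslips and cultured 2 days. They were infected 24 h with metacyclic forms at 10:1. After washing off free parasites, drugs were added at 0.1–100 µM for 72 h. Slides were methanol-fixed and Giemsa-stained; amastigotes were counted in 200 host cells versus untreated. IC50 was calculated.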

[3] = tested on: Trypanosoma cruzi; assay: Antitrypanosomal activity against Trypanosoma cruzi Arequipa trypomastigote froms infected in mouse blood incubated for 24 hrs by Neubauer chamber based assay; assay type: functional, organism-based
How it was run: (§3)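 Mouse blood taken at peak parasitemia (day 7) was diluted with uninfected blood to 4×10^6 trypomastigotes/mL, then 1:2 in RPMI 1640. Drugs from DMSO stocks were added at 1, 10, 25, 50 and 100 µM and incubated 24 h at 4–8 °C. Parasites were counted in a Neubauer chamber in triplicate. IC50 was calculated versus control.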

[4] = tested on: Trypanosoma cruzi; assay: Antitrypanosomal activity against Trypanosoma cruzi Tulahuen epimastigote forms incubated for 72 hrs by hemocytometry; assay type: functional, organism-based; how it was run: as §1
[5] = tested on: Trypanosoma cruzi; assay: Antitrypanosomal activity against Trypanosoma cruzi Tulahuen amastigote forms infected in African green monkey Vero cells incubated for 72 hrs by Giemsa staining based micrscopy; assay type: functional, organism-based; how it was run: as §2
[6] = tested on: Trypanosoma cruzi; assay: Antitrypanosomal activity against Trypanosoma cruzi Tulahuen trypomastigote froms infected in mouse blood incubated for 24 hrs by Neubauer chamber based assay; assay type: functional, organism-based; how it was run: as §3
[7] = tested on: Trypanosoma cruzi; assay: Antitrypanosomal activity against Trypanosoma cruzi SN3 epimastigote forms incubated for 72 hrs by hemocytometry; assay type: functional, organism-based; conditions: SN3, 72 h; how it was run: as §1
[8] = tested on: Trypanosoma cruzi; assay: Antitrypanosomal activity against Trypanosoma cruzi SN3 amastigote forms infected in African green monkey Vero cells incubated for 72 hrs by Giemsa staining based micrscopy; assay type: functional, organism-based; how it was run: as §2
[9] = tested on: Trypanosoma cruzi; assay: Antitrypanosomal activity against Trypanosoma cruzi SN3 trypomastigote froms infected in mouse blood incubated for 24 hrs by Neubauer chamber based assay; assay type: functional, organism-based; how it was run: as §3
[10] = tested on: Vero; assay: Cytotoxicity in African green monkey Vero cells incubated for 72 hrs; assay type: cell-based; conditions: Chlorocebus sabaeus
[11] = tested on: Trypanosoma cruzi; assay: Antitrypanosomal activity against Trypanosoma cruzi infected in African green monkey Vero cells assessed as reduction in number of trypomastigotes measured up to 10 days by Giemsa staining based hemocytometry; assay type: functional; conditions: time day <=10
How it was run: (§4)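 Vero cells infected with metacyclic forms (10:1) were exposed to one concentration per compound immediately after infection for 12 h at 37 °C, 5% CO2. After washing, cultures were kept 10 days with fresh medium every 48 h. Every 48 h, % infected cells and amastigotes per infected cell (200 Giemsa-stained cells) and medium trypomastigotes (Neubauer) were scored. Means of three experiments.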

[12] = tested on: Trypanosoma cruzi; assay: Antitrypanosomal activity against Trypanosoma cruzi infected in African green monkey Vero cells assessed as reduction in number of amastigotes per infected cell measured up to 10 days by Giemsa staining based hemocytometry; assay type: functional; conditions: time day <=10; how it was run: as §4
[13] = tested on: Trypanosoma cruzi; assay: Antitrypanosomal activity against Trypanosoma cruzi infected in African green monkey Vero cells assessed as reduction in infection rate measured up to 10 days by Giemsa staining based hemocytometry; assay type: functional; conditions: time day <=10; how it was run: as §4
[14] = tested on: Trypanosoma cruzi; assay: Antitrypanosomal activity against Trypanosoma cruzi Arequipa trypomastigotes infected in BALB/c mouse assessed as reduction in parasitemia measured during acute phase (days 0 to 40 post infection) at 50 to 100 mg/kg, po dosed on alternating days (7 to 15 days post infection); assay type: functional, organism-based; conditions: dose 50-100 mg/kg
How it was run: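 Female BALB/c mice (8–10 weeks, 25–30 g; groups of six) were infected i.p. with 5×10^5 Arequipa blood trypomastigotes. Dosing was oral, 50 or 100 mg/kg/day, on 5 alternating days (days 7–15 pi), alongside untreated and reference-drug groups. Parasitemia was counted in 5 µL mandibular-vein blood by Neubauer chamber through day 40 pi. Data are means ± SD of six mice.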

[15] = tested on: Trypanosoma cruzi; assay: Antitrypanosomal activity against Trypanosoma cruzi Arequipa trypomastigotes infected in BALB/c mouse assessed as reduction in mouse mortality measured during acute phase (days 0 to 40 post infection) at 50 to 100 mg/kg, po dosed on alternating days (7 to 15 days post infection); assay type: functional, organism-based; conditions: dose 50-100 mg/kg
[16] = tested on: Trypanosoma cruzi; assay: Antitrypanosomal activity against Trypanosoma cruzi Arequipa trypomastigotes infected in BALB/c mouse assessed as reduction in splenomegaly by measuring weight percent of spleens […] at 100 mg/kg, po dosed on alternating days (7 to 15 days post infection) by PCR analysis (reference value: 1.603%); assay type: functional

Structure (SMILES)	IC50 [1]	IC50 [2]	IC50 [3]	IC50 [4]	IC50 [5]	IC50 [6]	IC50 [7]	IC50 [8]	IC50 [9]	IC50 [10]	inhibition (INH) [11]	inhibition (INH) [12]	inhibition (INH) [13]	Activity [14]	Activity [15]	Spleen weight percent [16]
O=C(CCN1CCN(Cc2cccc(F)c2)CC1)c1csc2ccccc12	86.7 µM	22.6 µM	39.5 µM	28.9 µM	20 µM	27.3 µM	53.9 µM	32 µM	86.3 µM	70.8 µM	–	–	–	–	–	–
O=C(CCN1CCN(c2ccc([N+](=O)[O-])cc2)CC1)c1ccc2c(c1)OCO2	1.4 µM	1.2 µM	0.58 µM	15.6 µM	11.6 µM	0.08 µM	18.8 µM	11.4 µM	50.9 µM	276 µM	–	–	–	–	–	–
O=C(CCN1CCN(Cc2ccccc2)CC1)c1csc2ccccc12	29.7 µM	31.7 µM	43.3 µM	30.1 µM	21.7 µM	32.3 µM	42.5 µM	18.7 µM	20.8 µM	130 µM	–	–	–	–	–	–
O=C(Cn1ccnc1[N+](=O)[O-])NCc1ccccc1 [BENZNIDAZOLE]	–	23.7 µM	12.6 µM	–	21.7 µM	12.8 µM	–	–	6.2 µM	–	20%	30%	22%	Active	Active	0.837%
O=C(CCN1CCN(c2ccc([N+](=O)[O-])cc2)CC1)c1csc2ccc(F)cc12	36.6 µM	19.8 µM	43.3 µM	48.1 µM	8.8 µM	52.4 µM	39.4 µM	16.3 µM	4.1 µM	554 µM	–	–	–	–	–	–
COc1cc(Cl)ccc1N1CCN(CCC(=O)c2cc(C)sc2C)CC1	2.5 µM	0.8 µM	0.7 µM	4.7 µM	2 µM	2.3 µM	21.2 µM	24.2 µM	37.5 µM	138 µM	–	–	–	–	–	–
O=C(CCN1CCN(c2ccc(Cl)cc2)CC1)c1ccsc1	14.1 µM	10 µM	46.9 µM	28 µM	7.7 µM	22.3 µM	24.1 µM	16.3 µM	21.8 µM	65.8 µM	–	–	–	–	–	–
O=C(CCN1CCN(c2ccc(C(F)(F)F)cc2)CC1)c1csc2ccccc12	21.9 µM	19.3 µM	32.3 µM	48.2 µM	8.1 µM	6.6 µM	40.6 µM	21.4 µM	43.2 µM	237 µM	–	–	–	–	–	–

Now from value to compound, other results behind:

IC50 [1]	IC50 [2]	IC50 [3]	IC50 [4]	IC50 [5]	IC50 [6]	IC50 [7]	IC50 [8]	IC50 [9]	Structure (SMILES)	IC50 [10]	inhibition (INH) [11]	inhibition (INH) [12]	inhibition (INH) [13]	Activity [14]	Activity [15]	Spleen weight percent [16]
3.4 µM	5.4 µM	3.9 µM	6.9 µM	8.6 µM	6.9 µM	27.7 µM	20.3 µM	26.4 µM	O=C(CCN1CCN(c2ccc([N+](=O)[O-])cc2)CC1)c1ccc2ccccc2c1	74.3 µM	–	–	–	–	–	–
49 µM	23.9 µM	24.6 µM	27.6 µM	20.3 µM	25.5 µM	24.1 µM	12.4 µM	10.7 µM	O=C(CCN1CCN(c2ccc(F)cc2)CC1)c1ccc2ccccc2c1	103 µM	–	–	–	–	–	–
2.5 µM	1.7 µM	46.3 µM	69.1 µM	11.2 µM	29.3 µM	12.6 µM	6.2 µM	16.8 µM	O=C(CCN1CCN(c2ccc(Cl)cc2)CC1)c1ccc2c(c1)OCO2	0.3 µM	–	–	–	–	–	–
97 µM	22.4 µM	34.6 µM	200 µM	22.3 µM	56.3 µM	17.6 µM	14.8 µM	63.4 µM	O=C(CCN1CCN(c2ccc(F)cc2)CC1)c1ccc2c(c1)OCO2	323 µM	–	–	–	–	–	–
1.23 µM	2.6 µM	8.3 µM	4.2 µM	20.5 µM	6.6 µM	15.3 µM	8.3 µM	36.5 µM	O=C(CCN1CCN(c2ccc(C(F)(F)F)cc2)CC1)c1ccc2ccccc2c1	30.1 µM	–	–	–	–	–	–
28.5 µM	13.2 µM	9.6 µM	9.6 µM	14.8 µM	21.8 µM	30.1 µM	17.6 µM	19.6 µM	O=C(CCN1CCN(c2ccc(Cl)cc2)CC1)c1csc2ccc(F)cc12	246 µM	–	–	–	–	–	–
30.6 µM	25.3 µM	31.4 µM	42.3 µM	10.1 µM	12.8 µM	23.6 µM	26.3 µM	43.2 µM	O=C(CCN1CCN(c2ccc(Cl)cc2)CC1)c1csc2ccccc12	157 µM	–	–	–	–	–	–
50.6 µM	27.9 µM	21.8 µM	21.8 µM	17.6 µM	23.7 µM	17.8 µM	13 µM	14.2 µM	O=C(CCN1CCN(c2ccc(C(F)(F)F)cc2)CC1)c1ccc2c(c1)OCO2	48.7 µM	–	–	–	–	–	–

From ChEMBL document CHEMBL4680103, “In Vitro and in Vivo Anti-Trypanosoma cruzi Activity of New Arylamine Mannich Base-Type Derivatives” (J Med Chem, 2016)
